Diaph act CS – diaphorase activation or chemical reduction counter-screen. activation factor at 20 µM. Diaphorase/resazurin coupled assay, resorufin fluorescence, 16 min; hits give high values; 1 = vehicle wells, 0 = NADH-free wells. 190,000 compounds, 0.005% hits. AID 1229;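 active = diaphorase activity raised at least twofold by the compound at 20 µM; inactive = activation factor below 2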
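System – purified diaphorase enzyme from Clostridium kluyveri · Input – enzyme 0.07 U/mL final · Also added – final NADH 0.114 mM, resazurin 0.1 mM · Measured by – fluorescence of resorufin, 544 nm excitation, 590 nm emission · Timing – 16 min enzyme reaction, ambient temperature · Measure – resorufin increase flagging diaphorase activators or reducers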
PMI act satM6P – increases human PMI activity with near-saturating mannose 6-phosphate | P34949 | coupled PMI enzyme assay, resazurin fluorescence, 20 min; hits give high values; 1 = untreated enzyme, 0 = substrate-free blank | 190,000 compounds, 0.34% hits | activation factor at 20 µM;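 active = activation factor of 2 or more at 20 µM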
Target sequence (P34949 whole entry, looked up): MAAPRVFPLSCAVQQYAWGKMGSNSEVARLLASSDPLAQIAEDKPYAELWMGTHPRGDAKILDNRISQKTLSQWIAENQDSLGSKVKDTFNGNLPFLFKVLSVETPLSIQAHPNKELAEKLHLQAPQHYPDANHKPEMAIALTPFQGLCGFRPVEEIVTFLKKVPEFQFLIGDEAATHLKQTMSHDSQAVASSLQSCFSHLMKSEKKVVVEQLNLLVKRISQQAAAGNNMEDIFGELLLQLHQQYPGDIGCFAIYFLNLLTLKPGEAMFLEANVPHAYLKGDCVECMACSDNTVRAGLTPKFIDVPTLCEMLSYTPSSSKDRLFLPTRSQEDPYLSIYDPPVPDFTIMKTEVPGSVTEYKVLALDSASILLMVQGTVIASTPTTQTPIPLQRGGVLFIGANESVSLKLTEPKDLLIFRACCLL
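Test system: human PMI in coupled enzyme assay; Input: PMI at 15 ng/mL final; Medium: HEPES buffer, pH 7.4; Schedule: 20 min incubation at room temperature; Technique: resorufin fluorescence at Ex 544/Em 590 nm; Compound: 20 µM single dose; Probe or stimulus: Near-saturating mannose-6-phosphate, 1.0 mM.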
PMI activator – phosphomannose isomerase (human) activation | P34949 | purified human PMI, coupled resazurin fluorescence, 20 min; hits give high values; 1 = vehicle control, 0 substrate-free wells | activation factor at 20 µM | 190,000 compounds, 0.005% hits | AID 1214;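 active = activation factor of 2 or more at 20 µM, relative to plate controls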
Diaphorase inh – inhibits diaphorase or chemically oxidizes, flagging diaphorase assay artifacts | inhibition, % at 20 µM | diaphorase resazurin-to-resorufin fluorescence, NADH, 16 min; bacterial (C. kluyveri) enzyme, not human | 190,000 compounds, 0.69% hits;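 active = primary screen inhibition at 20 µM above a set limit, cut at about 50% in these data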;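 also: plate controls were DMSO with full reaction for no effect and wells lacking NADH for full effect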
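System: Diaphorase enzyme from Clostridium kluyveri | Amount: Enzyme working solution with 0.14 U/mL diaphorase | Benchmarks: No-NADH positive control and DMSO neutral control | Signal: Fluorescence of resorufin formed from resazurin, Ex 544/Em 590 nm | Schedule: 16-min room-temperature incubation before reading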
G6PDH counter – L. mesenteroides G6PDH inhibition counter-screen | Purified L. mesenteroides G6PDH, diaphorase/resazurin coupled fluorescence, 45 min | inhibition, % at 5 µM | 200,000 compounds, 0.12% hits | AID 1020; in the data active = inhibition above about 50%
Numbers without * were called inactive; . = not tested or not shown. Rows were chosen to be rich in hits. Some 1.1% of all compounds tested hit in one or more screens of this group.

SMILES	Diaph act CS	PMI act satM6P	PMI activator	Diaphorase inh	G6PDH counter
NS(=O)(=O)c1ccc2c(c1)oc(=O)c1cc(S(N)(=O)=O)ccc12	0.9	0.7	0.9	6	15
CCOC(=O)c1cn(CC)c2cc(Cl)c([N+](=O)[O-])cc2c1=O	0.9	1.1	1.1	11	-4
O=C(NCCc1ccccc1)c1cnn2c(C(F)F)cc(C3CC3)nc12	0.4	0.9	0.8	64*	4
CCc1c(C)nc2ncnn2c1NCCc1ccc(Cl)cc1	0.9	1	1	12	-1
COc1ccc(CN2CCN(C(=O)c3cc(OC)c(OC)c(OC)c3)CC2)cc1OC	0.8	1.1	1	18	1
Cc1ccc(CNc2ccc(O)cc2)cc1	0.5	0.7	0.5	53*	-31
Cc1ccc(NCc2ccc(O)c3ncccc23)cc1	0.3	0.2	0.5	70*	43
O=C(Oc1ccc(Cl)c2cccnc12)c1cccc([N+](=O)[O-])c1	0.8	0.8	0.8	25	13
CCOC(=O)c1ccc2c(c1)C1C=CCC1C(C(=O)O)N2 (stereo not drawn)	0.4	1.7	1.2	62*	0
COCCn1nnnc1SCC(=O)Nc1ccc2c(c1)OCO2	0.6	0.8	0.9	39	6
O=C(CSc1nnc(CCCN2C(=O)c3cccc4cccc(c34)C2=O)n1-c1ccccc1)N1CCCCC1	0.3	0.9	0.9	72*	-27
COc1ccc(N/N=C(/N=Nc2nc(C)cc(=O)[nH]2)c2ccccc2)cc1	1.1	2.3*	1.8	-12	-4
Cn1c(CNc2ccccc2)nc2ccccc21	1	1	0.9	-2	4
Cc1csc(NC(=O)CS(=O)(=O)c2ccccc2)n1	1	1.1	1.1	1	7
Cc1sc2ncnc(NC3CCN(Cc4ccccc4)CC3)c2c1C	0.9	1	1	6	0
COc1ccc(N2CCC(CNC(=O)Nc3cccc(OC)c3)C2)cc1 (stereo not drawn)	0.4	0.4	0.3	57*	2
O=C(c1nn(Cc2ccccc2)c(=O)c2ccccc12)N1CCN(C/C=C/c2ccccc2)CC1	0.9	0.9	0.9	12	4
Cc1ccc(S(=O)(=O)Nc2ccccc2C(=O)Nc2nc(-c3ccc(F)cc3)cs2)cc1	0.9	1.1	1	13	13
CC(C)OCCCNS(=O)(=O)c1ccc2ccccc2c1	0.9	1	1	14	1
CC1(C)Cc2c(C#N)c(N3CCCC3)nc(-c3ccco3)c2CO1	0.5	1	1.1	55*	0
O=C(c1cc2c(s1)CCCC2)N1CCN(S(=O)(=O)c2ccccc2C(F)(F)F)CC1	0.8	0.9	0.9	24	0
O=C1C2C3C=CC(C2C(=O)N1CCCO)C1C2C(=O)N(CCCO)C(=O)C2C31 (stereo not drawn)	1.1	1.2	1.1	-10	10
O=c1[nH]c(=O)c2cc([N+](=O)[O-])cc([N+](=O)[O-])c2[nH]1	1	2.2*	1.7	4	8
COc1cc(CN2CCN(C(=O)CC(C)C)CC2)cc(OC)c1O	0.6	0.4	1.1	39	53*
O=c1oc2c(-c3cccc(F)c3)cc(O)cc2s1	0.9	1	1.1	10	0
SMILES	Diaph act CS	PMI act satM6P	PMI activator	Diaphorase inh	G6PDH counter
CC1=C(C)/C(=N\OS(=O)(=O)c2ccc(C)cc2)C=CC1=O	0	0.2	0.2	101*	32
COc1ccc(NC(=O)c2n[nH]c(=O)c3ccccc23)cc1S(=O)(=O)N1CCCCC1	0.9	1	0.9	8	-20
CC(=O)NC(c1ccccc1)c1cc([N+](=O)[O-])c2cccnc2c1O (stereo not drawn)	0.4	0.4	0.7	56*	61*
COc1ccc(-n2c3c(cc(C(=O)NNc4ccccc4C)c2=O)C(=O)CC(C)(C)C3)cc1	0.9	2*	1.9	6	5
O=C(Nc1ccc2c(c1)nc1n2CCN(Cc2ccccc2)C1)NC1CCCCC1	0.8	1.4	1.2	17	26
O=C1NC(=O)/C(=C\c2ccc(Oc3ccc([N+](=O)[O-])cn3)cc2)S1	0.9	1	1	9	-13
O=C1CC(Nc2ccccc2)C(=O)N1c1ccc(N2CCOCC2)cc1 (stereo not drawn)	1.1	1	1	-6	0
CC1Cc2nc(SCC(=O)Nc3nc4ccccc4s3)n(C)c(=O)c2S1 (stereo not drawn)	0.8	1	0.9	18	-31
Nc1ccc2c(c1)Nc1ccccc1CC2	0.4	0.6	0.7	62*	28
Oc1ccc(Cl)cc1C=Nc1ccc2c3c(cccc13)CC2	0.4	0.3	0.5	60*	34
Cc1ccc(N=Nc2c(N)[nH]n3c(=O)cc(-c4ccccc4)nc23)cc1	0.4	0.9	0.7	62*	-1
O=C(O)C1OC(Oc2c(-c3ccc(O)c(O)c3)oc3cc(O)cc(O)c3c2=O)C(O)C(O)C1O (stereo not drawn)	0.5	1	0.8	55*	36
CCCC1=[N+](CC(=O)c2ccc(C)cc2)CCn2cccc21	0.9	1.6	1.5	6	-7
CCOC(=O)N1CCN(C(=O)c2ccc(OC(C)=O)cc2)CC1	1.2	1.2	1.1	-18	-4
O=C(C1CC12CCCC2)N1CCC(CO)(Cc2ccccc2Cl)CC1 (stereo not drawn)	0.8	0.8	0.8	24	18
CCN1CCc2c(sc(N)c2C#N)C1	0.9	1.1	1	11	-21
Cc1cc2c(N)cccc2nn1	0.6	1.3	0.9	44	52*
O=C(O)/C(=C\c1ccc(Cl)c([N+](=O)[O-])c1)c1ccc(S(=O)(=O)N2CCCCC2)s1	0.4	0.4	0.8	61*	8
CC(=O)NC(c1cccs1)c1cc([N+](=O)[O-])c2cccnc2c1O (stereo not drawn)	0.6	0.6	0.9	44	61*
COc1cc(/C=C(\C#N)c2nc3ccccc3s2)cc([N+](=O)[O-])c1O	0.1	0.3	0.7	85*	6
Cc1cnccc1CN(C)Cc1cn(C)nc1-c1cccc(Cl)c1	0.5	1	0.9	50*	6
C=CCNC(=O)CC(C)C(CCCCC)C(=O)O (stereo not drawn)	0.9	0.9	0.9	14	4
Cc1ccc(NC(=O)c2cc(S(=O)(=O)N3CCOCC3)c(Br)s2)cc1	0.8	0.8	0.9	23	7
CN(C)/C=C1/Oc2c(ccc3ccccc23)C1=O	0.7	0.4	0.8	32	3
N#Cc1c(NC(=O)CSc2ncnc3sccc23)oc(-c2ccco2)c1-c1ccco1	0.4	0.9	1.3	60*	19
Nc1scc2c(C(=O)N/N=C/c3ccc(Cl)cc3)nn(-c3ccccc3)c(=O)c12	0.2	0.4	0.3	75*	20

High-throughput results as filed in PubChem BioAssay.
